One block for each compound: values may come before it.
How the values were obtained:
[1] = tested on: Ptch+/−p53−/− medulloblastoma tumors; test: Ptch+/−p53−/− medulloblastoma allograft efficacy study in nude mice; assay type: in vivo, mouse
[2] = tested on: resistant tumor cells; test: Ex-vivo medulloblastoma proliferation assay; assay type: cell-based, mouse; conditions: cells freshly isolated from resistant tumors
[3] = target: human Smo (Homo sapiens, UniProt Q99835); test: Smo Agonist 1.5 displacement assay, human Smo; assay type: binding
Chain of human Smo (Q99835 28-787): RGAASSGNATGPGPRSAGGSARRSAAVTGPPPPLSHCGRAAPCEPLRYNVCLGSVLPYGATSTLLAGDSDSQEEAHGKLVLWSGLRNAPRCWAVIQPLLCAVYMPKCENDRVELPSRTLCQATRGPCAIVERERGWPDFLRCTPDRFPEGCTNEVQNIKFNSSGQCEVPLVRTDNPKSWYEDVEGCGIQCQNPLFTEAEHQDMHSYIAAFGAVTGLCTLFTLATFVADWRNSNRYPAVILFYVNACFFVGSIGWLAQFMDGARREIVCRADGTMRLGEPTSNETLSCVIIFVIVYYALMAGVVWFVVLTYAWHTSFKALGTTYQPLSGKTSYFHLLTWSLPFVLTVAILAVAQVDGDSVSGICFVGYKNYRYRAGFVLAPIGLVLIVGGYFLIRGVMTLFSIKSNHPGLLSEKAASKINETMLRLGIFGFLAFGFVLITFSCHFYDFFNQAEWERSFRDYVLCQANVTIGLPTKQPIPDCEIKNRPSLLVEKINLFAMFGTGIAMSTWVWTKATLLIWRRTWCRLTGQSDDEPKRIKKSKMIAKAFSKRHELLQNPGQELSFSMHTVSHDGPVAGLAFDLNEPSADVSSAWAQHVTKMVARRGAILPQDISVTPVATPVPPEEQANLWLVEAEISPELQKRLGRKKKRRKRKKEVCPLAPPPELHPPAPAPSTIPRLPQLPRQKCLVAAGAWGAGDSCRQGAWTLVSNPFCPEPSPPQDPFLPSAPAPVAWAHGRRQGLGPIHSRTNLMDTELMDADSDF

[4] = target: mouse Smo (Mus musculus, UniProt P56726); test: Smo Agonist 1.5 displacement assay, mouse Smo; assay type: binding
Chain of mouse Smo (P56726 33-793): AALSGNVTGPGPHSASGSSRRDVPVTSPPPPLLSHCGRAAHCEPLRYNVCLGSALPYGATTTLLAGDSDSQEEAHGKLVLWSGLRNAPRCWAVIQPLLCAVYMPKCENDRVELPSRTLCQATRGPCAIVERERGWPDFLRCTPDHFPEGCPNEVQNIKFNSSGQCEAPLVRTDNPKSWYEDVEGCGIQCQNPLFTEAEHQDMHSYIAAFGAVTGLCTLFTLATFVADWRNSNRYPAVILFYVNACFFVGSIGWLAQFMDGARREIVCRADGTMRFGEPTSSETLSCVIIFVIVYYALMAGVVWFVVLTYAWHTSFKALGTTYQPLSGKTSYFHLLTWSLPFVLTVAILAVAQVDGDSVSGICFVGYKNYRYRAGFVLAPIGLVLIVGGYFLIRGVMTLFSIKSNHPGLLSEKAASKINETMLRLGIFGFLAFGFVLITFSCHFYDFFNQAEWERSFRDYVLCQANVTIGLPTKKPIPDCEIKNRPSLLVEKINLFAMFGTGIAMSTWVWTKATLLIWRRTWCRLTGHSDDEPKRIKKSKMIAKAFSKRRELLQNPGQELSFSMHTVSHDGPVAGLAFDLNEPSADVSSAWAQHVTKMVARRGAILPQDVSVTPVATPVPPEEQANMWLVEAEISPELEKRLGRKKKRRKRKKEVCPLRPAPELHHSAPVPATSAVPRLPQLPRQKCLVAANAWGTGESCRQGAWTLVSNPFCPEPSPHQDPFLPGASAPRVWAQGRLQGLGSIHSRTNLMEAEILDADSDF

[5] = tested on: Gli1 mRNA; test: Gli1 mRNA in Ptch+/−p53−/− medulloblastoma allografts in nude mice; assay type: in vivo, mouse; conditions: oral, 20 mg/kg/day qd
[6] = target: Mouse Smo Wild-type (Mus musculus, UniProt P56726); assay type: cell-based
Chain of Mouse Smo Wild-type (P56726 33-793): as above
Summary of the method: (§1)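 C3H10T1/2 cells transiently co-transfected with HA-tagged mouse Smo (wild-type or point mutant, in pcDNA3.1), a Gli-luciferase reporter and TK-driven renilla luciferase. Serial dilutions of test compound (0.001 to 10 μM final) added 24 h post-transfection. Firefly and renilla luciferase read by dual-luciferase assay after a further 24 h. Percent inhibition calculated relative to DMSO control.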

[7] = target: Mouse Smo N223D (Mus musculus, UniProt P56726, N223D); assay type: cell-based
Chain of Mouse Smo N223D (P56726 33-793 N223D): as the sequence (P56726 33-793) above, with N191D counted along it
Summary of the method: as §1

[8] = target: Mouse Smo L225R (Mus musculus, UniProt P56726, L225R); assay type: cell-based
Chain of Mouse Smo L225R (P56726 33-793 L225R): as the sequence (P56726 33-793) above, with L193R counted along it
Summary of the method: as §1

[9] = target: Mouse Smo D388N (Mus musculus, UniProt P56726, D388N); assay type: cell-based
Chain of Mouse Smo D388N (P56726 33-793 D388N): as the sequence (P56726 33-793) above, with D356N counted along it
Summary of the method: as §1

[10] = target: Mouse Smo S391N (Mus musculus, UniProt P56726, S391N); assay type: cell-based
Chain of Mouse Smo S391N (P56726 33-793 S391N): as the sequence (P56726 33-793) above, with S359N counted along it
Summary of the method: as §1

[11] = target: Mouse Smo G457S (Mus musculus, UniProt P56726, G457S); assay type: cell-based
Chain of Mouse Smo G457S (P56726 33-793 G457S): as the sequence (P56726 33-793) above, with G425S counted along it
Summary of the method: as §1

[12] = tested on: Ptch+/−Hic+/− medulloblastoma tumors; test: Ptch+/−Hic+/− medulloblastoma allograft efficacy study in nude mice; assay type: in vivo, mouse
[13] = tested on: Gli1, Ptch1, Ptch2 and CyclinD1 mRNA; test: Hh target gene mRNA in Ptch+/−Hic1+/− medulloblastoma allografts in nude mice; assay type: in vivo, mouse; conditions: Ptch+/−Hic1+/− allograft, oral, initial treatment

Compound: Nc1cc(C(F)(F)F)c(-c2cc(N3CCOCC3)nc(N3CCOCC3)n2)cn1 [NVP-BKM120, reference compound]
tumor growth inhibition in established NVP-LDE225 resistant tumors ([1]; treatment of established NVP-LDE225 resistant tumors, data not shown): modest but not statistically significant tumor growth inhibition

Compound: HhAntag
growth of resistant tumor cells upon exposure [2]: largely unaffected

IC50 [3]: 11 nM | IC50 [4]: 12 nM | IC50 [6]: 6 nM | IC50 [7]: > 10 µM | IC50 [8]: > 10 µM | IC50 [9]: > 10 µM | IC50 [10]: > 10 µM | IC50 [11]: 400 nM
Compound: Cc1c(C(=O)Nc2ccc(N3C[C@@H](C)O[C@@H](C)C3)nc2)cccc1-c1ccc(OC(F)(F)F)cc1 [NVP-LDE225]
expression of Hh pathway target gene Gli1 in tumors [5]: completely suppressed | tumor growth ([1]; 10 mg/kg/day, Ptch+/−p53−/− allograft): partial growth inhibition | tumor response during initial treatment ([12]; Ptch+/−Hic1+/− allograft, oral): tumor regression | number of complete regressions ([12]; Ptch+/−Hic+/− allograft, after 61 days of treatment, n=8, NVP-LDE225 80 mg/kg/day qd, NVP-BEZ235 40 mg/kg/day qd): 1 | Gli1, Ptch1, Ptch2 and CyclinD1 mRNA expression in tumors [13]: Pronounced inhibition

Source: paper PMC3422576 (Science translational medicine, 2010)
